# Reference: ChEMBL document CHEMBL1153763, “Discovering a new analogue of thalidomide which may be used as a potent modulator of TNF-alpha production” (Eur J Med Chem, 2009)
# Experiments:
# HL-60 [1] = assay: Enhancement of 12-O-tetradecanoylphorbol-13-acetate-induced TNFalpha production in human HL60 cell at 30 uM after 16 hrs by ELISA relative to control; assay type: functional
# Procedure, shortened: (§1)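 HL-60 cells in RPMI 1640 with 10% fetal bovine serum, 2 mM L-glutamine and penicillin/streptomycin, 37 °C, 5% CO2. Exponential cells (5×10^5 cells/mL) co-treated with 10 nM TPA plus compound (30 µM) for 16 h. Cell number and morphology checked microscopically. Supernatant TNF-α measured by human TNF-α ELISA, expressed as % of TPA-only treatment (100%). At least three experiments, triplicate means.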
# HUVEC = assay: Cytotoxicity against HUVEC by MTT assay; assay type: cell-based; details: Homo sapiens
# HT-29 = assay: Cytotoxicity against human HT-29 cells by MTT assay; assay type: functional, cell-based
# DLD-1 = assay: Cytotoxicity against human DLD1 cells by MTT assay; assay type: functional, cell-based
# HL-60 [2] = assay: Cytotoxicity against human HL60 cells by MTT assay; assay type: functional, cell-based
# ST486 = assay: Cytotoxicity against human ST486 cells by MTT assay; assay type: functional, cell-based
# HL-60 [3] = assay: Inhibition of okadaic acid-induced TNFalpha production in human HL60 cells at 30 uM after 16 hrs by ELISA relative to control; assay type: functional; details: HL-60, 16 h, values are per cent of control
# Procedure, shortened: as §1, with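 “given 50” for “co-treated with 10”, “okadaic acid” for “TPA”, “okadaic acid-only” for “TPA-only”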
Structure (SMILES),Activity (HL-60 [1]) [%],IC50 (HUVEC) [µM],IC50 (HT-29) [µM],IC50 (DLD-1) [µM],IC50 (HL-60 [2]) [µM],IC50 (ST486) [µM],"response, % of control at 30 µM (HL-60 [3]) [%]"
CN(C)CCN1C(=O)CCC(N2C(=O)c3ccc4ccccc4c3C2=O)C1=O (stereo unspecified),105,> 50,> 50,> 50,> 50,> 50,59
NC(=O)CCC(C(=O)O)N1C(=O)c2cccc3cc([N+](=O)[O-])cc(c23)C1=O (stereo unspecified),86,> 50,> 50,> 50,> 50,> 50,51
NC(=O)CCC(C(=O)O)N1C(=O)c2cccc3cccc(c23)C1=O (stereo unspecified),116,> 50,> 50,> 50,> 50,> 50,55
O=C1CCC(N2C(=O)c3cccc4cccc(c34)C2=O)C(=O)N1 (stereo unspecified),158,> 50,> 50,> 50,> 50,> 50,49
CN(C)CCN1C(=O)CCC(N2C(=O)C(c3ccccc3)=C(c3ccccc3)C2=O)C1=O (stereo unspecified),672,> 50,> 50,> 50,> 50,> 50,6
CN(C)CCN1C(=O)CCC(N2C(=O)c3ccccc3C2=O)C1=O (stereo unspecified),125,> 50,> 50,> 50,> 50,> 50,93
CN(C)CCN1C(=O)CCC(n2c(=O)c3cc4c(=O)n(C5CCC(=O)N(CCN(C)C)C5=O)c(=O)c4cc3c2=O)C1=O (stereo unspecified),138,> 50,> 50,> 50,> 50,> 50,77
Nc1cc2c3c(cccc3c1)C(=O)N(C1CCC(=O)NC1=O)C2=O (stereo unspecified),138,> 50,> 50,> 50,> 50,> 50,46
O=C1CCC(N2C(=O)c3ccccc3C2=O)C(=O)N1 (stereo unspecified) [THALIDOMIDE],164,> 50,> 50,> 50,> 50,> 50,53
CN(C)CCN1C(=O)CCC(N2C(=O)c3cc4ccccc4cc3C2=O)C1=O (stereo unspecified),149,> 50,> 50,> 50,> 50,> 50,50
CN(CCN1C(=O)CCC(N2C(=O)c3ccccc3C2=O)C1=O)CCN1C(=O)CCC(N2C(=O)c3ccccc3C2=O)C1=O (stereo unspecified),159,> 50,> 50,> 50,> 50,> 50,99
O=C1CCC(N2C(=O)C(c3ccccc3)=C(c3ccccc3)C2=O)C(=O)N1 (stereo unspecified),147,> 50,> 50,> 50,> 50,> 50,47
NC(=O)CCC(C(=O)O)N1C(=O)c2ccc3ccccc3c2C1=O (stereo unspecified),146,> 50,> 50,> 50,> 50,> 50,111
CN(C)CCN1C(=O)CCC(N2C(=O)c3cccc4cc(N)cc(c34)C2=O)C1=O (stereo unspecified),132,> 50,> 50,> 50,> 50,> 50,47
O=C1CCC(N2C(=O)c3cccc4cc([N+](=O)[O-])cc(c34)C2=O)C(=O)N1 (stereo unspecified),248,> 50,> 50,> 50,> 50,> 50,47
CN(C)CCN1C(=O)CCC(N2C(=O)c3cccc4cc([N+](=O)[O-])cc(c34)C2=O)C1=O (stereo unspecified),124,> 50,> 50,> 50,> 50,> 50,48
O=C1CCC(N2C(=O)c3cc4ccccc4cc3C2=O)C(=O)N1 (stereo unspecified),166,> 50,> 50,> 50,> 50,> 50,138
O=C1CCC(N2C(=O)c3ccc4ccccc4c3C2=O)C(=O)N1 (stereo unspecified),161,> 50,> 50,> 50,> 50,> 50,78
O=C1CCC(n2c(=O)c3cc4c(=O)n(C5CCC(=O)NC5=O)c(=O)c4cc3c2=O)C(=O)N1 (stereo unspecified),294,> 50,> 50,> 50,> 50,> 50,34
CN(C)CCN1C(=O)CCC(N2C(=O)c3cccc4cccc(c34)C2=O)C1=O (stereo unspecified),107,> 50,> 50,> 50,> 50,> 50,91
NC(=O)CCC(C(=O)O)N1C(=O)c2cccc3cc(N)cc(c23)C1=O (stereo unspecified),140,> 50,> 50,> 50,> 50,> 50,49
NC(=O)CCC(C(=O)O)N1C(=O)c2cc3ccccc3cc2C1=O (stereo unspecified),258,> 50,> 50,> 50,> 50,> 50,60
NC(=O)CCC(C(=O)O)N1C(=O)C(c2ccccc2)=C(c2ccccc2)C1=O (stereo unspecified),146,> 50,> 50,> 50,> 50,> 50,66
